Data published in ChEMBL document CHEMBL3112547, “Surface plasmon resonance using the catalytic domain of soluble guanylate cyclase allows the detection of enzyme activators” (Bioorg Med Chem Lett, 2014).
The source made the active and inactive calls. The rule behind the calls is not given here.

Key:
[1] = target: T1, Soluble guanylate cyclase alpha1/beta1 complex (Homo sapiens) (UniProt Q02153+Q02108); test: Activation of human recombinant sGC subunit alpha-1/beta-1 using GTP as substrate assessed as cGMP production measured per ng of protein at 100 uM treated prior to DEA/NO addition measured after 2 mins by radioimmunoassay in presence of Mg2+; assay type: protein-complex assay
[2] = target: T1, Soluble guanylate cyclase alpha1/beta1 complex (Homo sapiens); test: Binding affinity to sGC subunit alpha-1/beta-1 catalytic domain (unknown origin) assessed as occupancy relative to control; assay type: protein-complex assay
In short: (§1)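 Compounds at 100 μM in DMSO-containing running buffer, 25 °C. Injection and dissociation 30 s each, triplicate. Responses double-referenced, DMSO-corrected, control subtracted; occupancy is the fraction of immobilised sites bound, assuming 1:1 stoichiometry.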

[3] = target: T1, Soluble guanylate cyclase alpha1/beta1 complex (Homo sapiens); test: Binding affinity to full-length human recombinant sGC subunit alpha-1/beta-1 at 100 uM after 30 seconds by SPR analysis; assay type: protein-complex assay
In short: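 Compounds at 100 μM in running buffer (10 mM HEPES pH 7.4, 150 mM NaCl, 3 mM EDTA, 0.05% P20, 1 mM DTT, 10 mM MgCl2, 5% DMSO), 25 °C. Injection and dissociation 30 s each, triplicate.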

[4] = Solubility of the compound in assay buffer in presence of 5% DMSO; assay type: physicochemical
[5] = target: T1, Soluble guanylate cyclase alpha1/beta1 complex (Homo sapiens); test: Binding affinity to sGC subunit alpha-1/beta-1 catalytic domain (unknown origin) at 100 uM after 30 seconds by SPR analysis; assay type: protein-complex assay; in short: as §1

SMILES | Activity [1] [pmol] | Occ [2] [%] | Activity [3] | solubility [4] | Activity [5]
Cc1oncc1Cn1nc(-c2nc(CN)no2)c2ccccc21 | 9.09 | 34 | Active | – | –
CC(C)(C)OC(=O)NCc1noc(-c2nn(Cc3ccc4c(c3)OCO4)c3ccccc23)n1 | 15.6 | 40 | Active | – | –
CC(=O)n1nc(-c2nc(CN)no2)c2ccccc21 | 4.05 | 20 | – | – | –
NCc1noc(-c2c3ccccc3nn2Cc2ccc3c(c2)OCO3)n1 | 9.11 | 96 | – | – | –
NCc1noc(-c2c3ccccc3nn2Cc2cccc(Cl)c2)n1 | 2.08 | 94 | – | – | –
CC(=O)Nc1ccc(Cn2nc(-c3nc(CNC(=O)OC(C)(C)C)no3)c3ccccc32)cc1 | 2.23 | 62 | – | – | –
Nc1nc(-c2nn(Cc3ccccc3F)c3ncccc23)ncc1C1CC1 | – | – | – | Insoluble | –
Cc1ccccc1Cn1nc(-c2nc(CN)no2)c2ccccc21 | 3.22 | 101 | Active | – | –
Cc1ccc(Cn2nc(-c3nc(CN)no3)c3ccccc32)cc1 | 14.3 | 90 | Active | – | –
O=C(O)CCCCN(CCc1ccccc1OCc1ccc(CCc2ccccc2)cc1)Cc1ccc(C(=O)O)cc1 | – | – | Active | – | inactive
NCc1noc(-c2c3ccccc3nn2CCn2ccnc2)n1 | 2.72 | 28 | – | – | –
COc1ccc(Cn2nc(-c3nc(CN)no3)c3ccccc32)cc1 | 2.33 | 21 | inactive | – | inactive
